# Screening results: PubChem BioAssay, several laboratories
# Compounds with a hit are over-represented: about 1.4% of the library has one in this group of screens.
# CSN deneddyl inh: inhibitors of CSN-mediated cullin deneddylation, primary screen, biochemical, fluorescence polarization, uHTS | COP9 signalosome complex subunit 5 (Homo sapiens), Q92905 | Purified CSN, SCF-Nedd8-OG deneddylation | inhibition, % at 12.5 µM | actives 0.38% (n = 360,000) | AID 651999, 2013;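 active means pattern-corrected inhibition above about 35%, with an unprinted fluorescence ratio check between 0.5 and 1.5, limit read from the data, passing the limit was not always enough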;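 further: 0% = enzyme with substrate and 100% = substrate without enzyme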
# Target sequence (Q92905 whole entry, looked up, one chain of several): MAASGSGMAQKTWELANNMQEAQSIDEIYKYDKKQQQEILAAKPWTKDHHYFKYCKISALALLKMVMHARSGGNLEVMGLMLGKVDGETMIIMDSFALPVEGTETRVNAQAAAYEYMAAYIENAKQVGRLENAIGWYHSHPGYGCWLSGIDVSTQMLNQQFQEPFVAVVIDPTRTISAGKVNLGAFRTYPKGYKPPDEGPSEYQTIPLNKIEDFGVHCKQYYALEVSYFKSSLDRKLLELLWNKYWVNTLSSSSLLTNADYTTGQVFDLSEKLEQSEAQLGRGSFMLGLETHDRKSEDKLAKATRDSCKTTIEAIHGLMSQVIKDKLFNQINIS
#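 Test system: purified human Csn5 enzyme expressed in HEK293T cells. Amount: 0.24 nM enzyme. Reagent: SCFSkp2-Nedd8OG substrate at 10 nM final. Schedule: 90 min incubation of compound, enzyme and substrate at room temperature. Detection: fluorescence polarization. Read-out: % inhibition of substrate cleavage by Csn5.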
# IDE inh: human IDE inhibitors in live cells, primary screen, fluorescence polarization, HEK cells, FAbetaB substrate | AID 434962, 2010 | inhibition, % at 5.59 µM | Insulin-degrading enzyme (Homo sapiens), P14735 | FAbetaB cleavage | actives 0.41% (n = 320,000);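 active means percent inhibition above the average of all tested compounds plus 3 SD, set per screening campaign, cut at about 16% in these data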;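 further: IDE supplied by intact live HEK cells; FP after avidin binding of uncleaved biotin substrate so inhibition keeps polarization high; 0% = DMSO wells and 100% = 60 µM reference IDE inhibitor Ii1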
# IDE cell activ: human IDE activators in live cells, primary screen, fluorescence polarization, HEK cells, FAbeta-B substrate; FAbeta-B cleavage; 0% vehicle, 100% cell-free pure enzyme wells; AID 493087, 2011; activation, % at 5.96 µM; actives 0.073% (n = 340,000);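 active means activation above the mean of all tested compounds plus 3 SD, set per screening campaign, cut at about 17% in these data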
# HNF4A DNA FP: change in binding of human HNF4A to DNA, primary screen, biochemical, fluorescence polarization, FITC-DNA; Hepatocyte nuclear factor 4-alpha (Homo sapiens), P41235; 1 h; activity change, % at 10 µM; actives 0.3% (n = 360,000); in the data active means activity change above about 30%, passing the limit was not always enough
# TPT1 inh: Candida albicans TPT1 enzyme inhibitors, primary screen, biochemical, fluorescence polarization; tRNA 2'-phosphotransferase TPT1 (Candida albicans SC5314); recombinant caTPT1, FP RNA substrate dephosphorylation; inhibition, % at 5 µM; actives 0.81% (n = 300,000);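 active means inhibition above the mean of all tested compounds plus 3 SD, set per screening campaign, cut at about 24% in these data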;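 further: plate controls were DMSO alone for no effect and ferristatin control at 100 nM for full effect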
# caTPT1 confirm: Candida albicans TPT1 inhibitors, confirmation, biochemical, fluorescence polarization, triplicate; shares compounds with TPT1 inh; recombinant caTPT1, RNase T1 coupled; inhibition, % at 5 µM; actives 74% (n = 2,400); AID 2149, 2009;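 active means inhibition above the primary screen limit, the mean inhibition of all tested compounds plus 3 SD, cut at about 25% in these data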
# RNase T1 inh: RNase T1 inhibitors, counter-screen for TPT1 inhibitor project, biochemical, fluorescence polarization | shares compounds with TPT1 inh | RNase T1 cleavage, 1536-well | inhibition, % at 5 µM | actives 83% (n = 2,400);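 active means inhibition above the solvent-only control well mean plus 3 SD, limit set per screening run, cut at about 23% in these data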;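 further: plate controls were DMSO wells with enzyme for no effect and wells without RNase T1 for full effect; inhibitors block cleavage so intact labeled substrate keeps polarization high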
# Target sequence (P00651 whole entry, looked up): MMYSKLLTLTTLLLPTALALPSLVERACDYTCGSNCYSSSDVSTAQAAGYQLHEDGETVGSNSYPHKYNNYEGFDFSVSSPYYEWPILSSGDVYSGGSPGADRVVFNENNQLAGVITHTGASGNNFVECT
# CSN deneddyl val: Csn5 deneddylation inhibitors, confirmation, biochemical, fluorescence polarization, single concentration, SCF-Nedd8OG substrate; shares compounds with CSN deneddyl inh; Csn5 deneddylation of SCF-Nedd8OG, 90 min; inhibition, % at 16.6 µM; actives 62% (n = 540); AID 720654, 2013; in the data active means inhibition above about 50%;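 further: 0% = DMSO with enzyme and 100% = no enzyme wells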
# MMP2 cntr CSN: MMP-2 protease inhibition counter-screen, confirmation, counter-screen for CSN deneddylation inhibitor project, biochemical, fluorescence, single concentration; shares compounds with CSN deneddyl inh; recombinant MMP-2, FRET substrate fluorescence, 60 min; inhibition, % at 16.6 µM; actives 33% (n = 540); AID 720655, 2013;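 active means corrected plate-normalized z-score of 5 or more, or -5 or less, or inhibition of 15% or more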;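 further: plate controls were DMSO wells with enzyme for no effect and buffer wells lacking MMP-2 for full effect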
# Thrombin cntr: counter-screen for CSN deneddylation inhibitors: bovine thrombin inhibition; inhibition, % at 16.6 µM; actives 49% (n = 540); bovine thrombin cleavage of Ub4-pepOG, fluorescence polarization; shares compounds with CSN deneddyl inh;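 active means inhibition at or above a set limit, with a fluorescence interference ratio between 0.5 and a set maximum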
# * hit, by the source's call; . = not tested or not shown; + = active, no number.
SMILES,CSN deneddyl inh,IDE inh,IDE cell activ,HNF4A DNA FP,TPT1 inh,caTPT1 confirm,RNase T1 inh,CSN deneddyl val,MMP2 cntr CSN,Thrombin cntr
OC[C@@H]1CN(Cc2ccc(Cl)cc2)C[C@H](n2cnc3c(NCc4ccc(F)cc4)ncnc32)O1,5,.,.,2,.,.,.,.,.,.
CN(C(=O)COC(=O)c1cc(S(=O)(=O)N2CCCCC2)ccc1Cl)c1ccccc1,-1,-2,-4,1,.,.,.,.,.,.
Cc1ccc(-c2ccc(CCC(=O)O)n2-c2ccc(O)cc2)cc1,1,9,-5,-1,7,.,.,.,.,.
CCOC(=O)[C@]12CCC=C1N(Cc1ccccc1)C(=O)[C@H](CC(=O)NCCC(C)C)C2,0,.,.,5,.,.,.,.,.,.
O=C(O)CC(C(=O)O)N1C(=O)/C(=C/c2ccc(-c3nc4ccccc4s3)o2)SC1=S (stereo not drawn),47*,7,-14,9,91*,109*,114*,82*,9,83*
Oc1oc(-c2ccccc2)nc1C=Nc1ccccc1,1,-1,3,2,3,.,.,.,.,.
CN(C)C(=O)c1ccc(NC(=O)c2cccc(S(=O)(=O)N3CCCc4ccccc43)c2)cc1,-2,8,-1,-1,-1,.,.,.,.,.
COc1ccc(/C=N/N2C(=O)CSC2=S)cc1Br,58*,3,-17,61*,38*,62*,70*,51*,5,54*
Cc1c(C#N)c(O)[nH]c(=O)c1N=Nc1ccc(Br)cc1C(=O)O,56*,-2,3,86*,29*,43*,65*,21,2,53*
CC(C)c1ccc([C@@H]2O[C@H](CCc3ccccc3)CC3=C2C(=O)OC(C)(C)O3)cc1,-9,.,.,1,.,.,.,.,.,.
CC(C)OC(=O)CN1C(=O)S/C(=C/c2ccc(N3CCCCC3)o2)C1=O,51*,5,-28,9,180*,+,179*,73*,-114*,-73
O=C(O)CCCN1C(=O)/C(=C/C=C/c2ccco2)SC1=S,40*,4,1,-56,84*,37*,38*,45,44*,22*
O=C(NCCc1ccccc1)C(=O)NCC1OCCCN1S(=O)(=O)c1cccs1 (stereo not drawn),2,4,6,0,2,.,.,.,.,.
